From PubChem
The sample as a whole holds a higher share of hits than the screen did.
PTK2B oligo ant = antagonists of Pyk2 self-association, primary screen, Q293 cells, FERM NanoBiT luminescence, HTS | Protein-tyrosine kinase 2-beta (Homo sapiens), Q14289 | hits give low values | z-score (the deposit names both 25 µM and 10 µM) | actives 0.83% (n = 99,000);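 active means Z-score of -3 or lower, scaled per plate to the spread of control and sample wells; inactive means z-score above -3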;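 further: negative z-score means lost luminescence so less FERM oligomerization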
Target sequence (Q14289 whole entry, looked up): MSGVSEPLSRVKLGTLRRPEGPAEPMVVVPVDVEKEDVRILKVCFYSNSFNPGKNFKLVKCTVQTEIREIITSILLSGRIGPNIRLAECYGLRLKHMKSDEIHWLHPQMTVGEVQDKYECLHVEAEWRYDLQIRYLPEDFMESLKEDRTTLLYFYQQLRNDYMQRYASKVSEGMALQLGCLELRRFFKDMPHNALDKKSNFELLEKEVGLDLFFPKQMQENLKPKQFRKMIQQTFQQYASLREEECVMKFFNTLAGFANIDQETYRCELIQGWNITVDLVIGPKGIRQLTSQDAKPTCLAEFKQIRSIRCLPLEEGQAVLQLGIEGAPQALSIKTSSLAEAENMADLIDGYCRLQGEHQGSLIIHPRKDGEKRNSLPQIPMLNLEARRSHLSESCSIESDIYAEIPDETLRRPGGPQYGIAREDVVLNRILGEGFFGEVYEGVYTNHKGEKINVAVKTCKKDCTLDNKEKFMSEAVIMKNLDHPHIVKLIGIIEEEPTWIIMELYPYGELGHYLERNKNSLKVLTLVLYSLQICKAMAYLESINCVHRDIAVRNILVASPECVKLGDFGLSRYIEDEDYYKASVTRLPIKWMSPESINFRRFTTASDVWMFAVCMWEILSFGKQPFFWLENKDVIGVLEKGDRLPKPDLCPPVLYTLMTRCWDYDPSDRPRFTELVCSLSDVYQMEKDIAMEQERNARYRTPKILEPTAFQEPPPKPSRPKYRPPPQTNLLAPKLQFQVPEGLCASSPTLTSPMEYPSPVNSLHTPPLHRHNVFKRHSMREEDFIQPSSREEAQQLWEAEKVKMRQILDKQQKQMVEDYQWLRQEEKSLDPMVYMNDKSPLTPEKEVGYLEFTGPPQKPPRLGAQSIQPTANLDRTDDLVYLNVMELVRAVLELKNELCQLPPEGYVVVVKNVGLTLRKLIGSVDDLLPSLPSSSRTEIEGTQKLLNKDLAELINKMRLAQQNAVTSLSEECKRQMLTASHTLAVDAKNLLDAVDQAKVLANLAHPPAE
Fibroblast inh = antiproliferative effect on LL 47 fibroblasts – human, LL 47 cells, CellTiter-Glo luminescence, primary screen. LL 47 human lung fibroblast viability, ATP luminescence; hits give low values. actives 1.1% (n = 85,000). viability, % at 10 µM;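 active means viability at or below 50% in the single dose screen; inactive means viability above 50%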;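 further: compound exposure lasted 72 h before the ATP readout; 100% = median luminescence of untreated cell-only wells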
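Material: Human LL 47 lung fibroblast cells | Input: 1,150 cells/well | Buffer or medium: IMEM plus 15% FBS | Compound dosing: 0.1% DMSO in all compound wells | Times: Overnight cell rest, 72 h compound treatment at 37 °C | Signal: CellTiter-Glo luminescence measuring cellular ATP | Measure: % viability versus median cells-only luminescence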
HUVEC prolif 384 = inhibitors of HUVEC proliferation, primary screen, cell-based, 384-well; CellTiter-Glo luminescence, 72 h; hits give low values; viability, % at 10 µM (by protocol); actives 1.1% (n = 86,000);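 active means viability at or below 30%; inactive means viability above 30%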;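 further: 100% = median luminescence of DMSO-only cell control wells on each plate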
H69AR growth 86K = proliferation blockers of H69AR lung cancer cells, primary screen, cell-based, human, 86K library. H69AR lung tumor viability, ATP luminescence, 72 h; hits give low values. viability, % at 10 µM. actives 6% (n = 85,000);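 active means viability at or below 40%; inactive means viability above 40%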;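 further: multidrug resistant small cell line overexpressing MRP-1 efflux transporter; 100% = mean luminescence of untreated control wells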
bCat KO growth = primary screen for growth suppressors in beta-catenin knockout HCT116 cells (colon tumor, human). AID 818, 2007. viability, % at 10 µM. HCT116 beta-catenin knockout viability, CellTiter-Glo, 60 h; hits give low values. actives 1.5% (n = 140,000);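 active means viability at or under a set limit, the compound median less 4 SD, cut at about 6% in these data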;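 further: 0% = Hyamine 1622 control at 20 µM and 100% = untreated cell control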
HCT116 PTEN-null = growth suppression of PTEN-null HCT116, primary screen, cell-based, CellTiter-Glo; actives 1.2% (n = 140,000); viability, % at 10 µM; HCT116 PTEN-null viability, 60 h; hits give low values; AID 827, 2007;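 active means viability at or below a set limit, 4 SD under the median of all tested compounds, cut at about 3.7% in these data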;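 further: PTEN knockout HCT116 line with beta catenin targeted HCT116 as companion control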
The depositor's hits bear a star; · = not tested or not shown.

SMILES	PTK2B oligo ant	Fibroblast inh	HUVEC prolif 384	H69AR growth 86K	bCat KO growth	HCT116 PTEN-null
C=CCNC(=O)C1CC(=O)N(c2ccc(OCC(=O)Nc3ccc(Cl)c(C(F)(F)F)c3)cc2)C1 (configuration not stated)	0.24	98	80	14*	1.9*	1.9*
O=C(Nc1ccccc1-c1nc2ccccc2o1)c1ccc2c(c1)OCCO2	·	79	57	44	·	·
COc1ccc(CN2CCN(c3cc(C)nc4c5c(C)cc(C)nc5nn34)CC2)cc1F	-0.12	77	69	68	·	·
O=C(Nc1ccc(F)cc1)c1ccccc1	-0.61	110	101	112	98	·
O=C(Nc1nnc(-c2ccc(Cl)cc2)o1)c1ccc(N2C(=O)CCC2=O)cc1	·	·	·	·	75	82
COc1ccc(C)cc1C(=O)CCC(=O)Nc1ccccc1N1CCOCC1	-0.33	91	110	81	1.2*	1.2*
Cc1ccc(-c2nc3ncccc3o2)cc1NC(=O)COc1ccccc1	0.14	117	89	81	99	91
COCCCN(C(C)=O)c1nc(-c2ccc(OC)cc2)cs1	-0.77	72	63	15*	63	63
CCCCN(CCCC)c1nc2ccccc2nc1NS(=O)(=O)c1ccc(NC(C)=O)cc1	0.4	92	78	12*	76	76
Cc1ccccc1-c1noc(-c2ccc(O)cc2)n1	-1.8	110	71	15*	70	64
Cc1ccc(CSc2nc3c(c(=O)[nH]c(=O)n3C)n2CCC(C)C)cc1	·	89	76	44	43	60
COc1ccc(-c2cc(-c3ccccc3)c(C#N)c(S(C)=O)n2)cc1 (configuration not stated)	30	2.7*	6.8*	2.3*	1.1*	1.3*
Cc1ccccc1C1=NC(C(F)(F)F)(C(F)(F)F)c2c(n(C)c(=O)n(C)c2=O)N1	·	·	·	·	93	80
COCCCNC(=O)c1cc2c(-c3ccc(Cl)cc3)nn(C)c2s1	·	74	56	74	87	94
C#CC(=O)N(c1cccc(OC)c1)C(C(=O)NC1CCCC1)c1cccs1 (configuration not stated)	-2.5	·	·	·	0.5*	1.0*
C=C(C)C1Cc2c(C)nn(-c3nc(C)cc(C)n3)c2C1 (configuration not stated)	-0.04	88	92	3.2*	69	68
COC(=O)c1cc(=O)n(CCc2ccc(OC)c(OC)c2)c(=Nc2ccc(F)c(Cl)c2)s1	·	10*	7.5*	1.1*	2.4*	3.7*
Cc1cc(NC(=O)CCSc2ccccc2)ccc1Br	·	·	·	·	82	81
Cc1cc(NC(=O)c2cccc(S(=O)(=O)N(C)C)c2)n(-c2ccccn2)n1	-2	96	79	26*	93	101
Cc1nc(SCc2cccc(Oc3ccccc3)c2)n[nH]1	0.06	92	108	102	91	86
COc1cc(N(C(=O)Cc2cccs2)C(C(=O)NC2CCCCC2)c2ccc(C)cc2)ccc1-n1cnnn1 (configuration not stated)	·	·	·	·	15	1.4*
Cc1onc(-c2ccccc2Cl)c1C(=O)N1CCN(c2cccc(Cl)c2)CC1	·	54	52	28*	22	15
CCOc1ccc2[nH]c(=O)c(CN(Cc3ccco3)C(CC)c3nnnn3Cc3ccccc3)cc2c1 (configuration not stated)	2	88	74	2.4*	39	33
Nc1c(Cl)ncnc1N/N=C/c1ccc2ccccc2n1	·	·	·	·	5.1*	3.0*
CCOc1ccc(C(=O)/C=C/c2ccc(SC)cc2)cc1	-0.28	·	·	·	24	29
SMILES	PTK2B oligo ant	Fibroblast inh	HUVEC prolif 384	H69AR growth 86K	bCat KO growth	HCT116 PTEN-null
N#CC1=C2SCC(O)(c3ccccc3)N2C(=O)CC1c1ccccc1 (configuration not stated)	-2	47*	40	24*	20	23
Cc1cc(C)c(-c2c(O)c3cnn(-c4ccccc4)c3[nH]c2=O)c(C)c1	0.5	·	·	·	90	102
CC(=O)OC1CCC2(C)C(COc3ccc4ccc(=O)oc4c3)C(C)(O)CCC2C1(C)C (configuration not stated)	-3.3*	·	·	·	67	67
COc1ccc(-c2nc(C#N)c(NCc3ccccc3Cl)o2)cc1OC	-1.2	93	59	5.7*	23	6
Cc1ccccc1-n1c(SCc2c(C)noc2C)nnc1-c1c[nH]c2ccccc12	-3.5*	97	81	76	63	65
O=C(NN1C(=O)c2ccccc2NC1c1ccccn1)c1ccccc1 (configuration not stated)	·	·	·	·	86	94
Nc1c(-c2ccccc2)c(CSc2nc3ccccc3[nH]2)nn1-c1ccc(C(=O)O)cc1	·	·	·	·	91	96
Cc1ccc(C(=O)C2(C)C3c4cc(Br)ccc4OC(=O)C32C(=O)c2ccco2)cc1 (configuration not stated)	-3.1*	95	102	99	72	63
COc1ccc(OC)c(C2=Nn3c(nnc3-c3ccncc3)SC2)c1	·	98	102	81	·	·
COc1cccc(C2=NOC(C(=O)Nc3cc(C)nn3-c3ccccc3)C2)c1OC (configuration not stated)	·	90	75	32*	57	53
CC1=CC(C)=Nc2ccccc2N1	-0.61	97	92	44	93	95
CC(C)Cn1cnc2c(c1=O)c1nc3ccccc3nc1n2Cc1ccc2c(c1)OCO2	·	104	82	83	75	75
CC(C)COC(=O)C1C(=O)CC(C)(O)C(C(=O)OCC(C)C)C1c1cccnc1 (configuration not stated)	0.07	98	94	29*	75	87
CCn1c(SCC(=O)N/N=C/c2ccc(OC)c(OC)c2)nc2ccccc21	1.1	·	·	·	96	99
CCc1ccc(CN2CCN(C(=O)c3cccc(OC)c3OC)CC2)cc1	-0.22	90	89	76	31	35
CN1C/C(=C\c2ccc(N3CCOCC3)cc2)C(=O)/C(=C/c2ccc(N3CCOCC3)cc2)C1	·	·	·	·	2.9*	2.2*
Cc1cnc(NC(=O)c2cc3c(s2)CCCC3)s1	-0.05	83	76	24*	65	65
COc1ccc(-c2c(C)nn(-c3ccccc3)c2N)cc1OC	-0.5	100	93	92	95	88
COc1cc(-c2nc3ccccn3c2NCC2CCCO2)ccc1O (configuration not stated)	-0.33	89	88	27*	89	76
CC(C)n1cc(/C=C2/NC(=O)N(c3cccc(Cl)c3)C2=O)c2ccccc21	-0.44	80	57	18*	29	27
O=C(CCSc1nnc(-c2ccncc2)o1)Nc1cccc2ccccc12	-0.22	88	90	37*	75	73
COc1ccc2ccccc2c1CN1CCN(C)CC1	1.1	96	89	99	84	89
CCOC(=O)c1sc(NC(=O)CCCn2nc([N+](=O)[O-])cc2C)c(C(=O)OCC)c1C	·	·	·	·	90	82
CCN(Cc1ccncc1)C(=O)C1CCN(S(=O)(=O)c2cccs2)CC1	0.81	104	94	106	84	98
